# Measurements reported in ChEMBL document CHEMBL5724801, “EUbOPEN Chemogenomics Library - Multiplex” (2024).
# Where “and” joins values, the source holds several entries; their conditions need not be identical. Equal entries are not always repeated.
# How the values were obtained:
# Fibroblast = assay: Multiplex assay against human fibroblast; type: toxicity, cell-based
# Method in brief: (§1)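 Tubulin, mitochondrial-mass and membrane-permeability phenotypes are per cents of healthy-nucleus cells. Cells were gated by CellPathfinder machine learning into Hoechst high-intensity objects or normal cells, normal cells into healthy, pyknosed or fragmented nuclei, and pyknosed cells into mitotic or apoptotic. Before that, live cells stained at seeding with Hoechst33342, BioTracker Green Microtubule Cytoskeleton Dye, MitoTracker Red and Annexin V Alexa Fluor 680 were imaged on a CQ1 microscope at 37°C and 5% CO2 after compound addition.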
# U2OS = assay: Multiplex assay against U2OS; type: toxicity, cell-based; details: human; method in brief: as §1
# [1] = 12 h, 1 µM, compound concentration 1 uM
# [2] = 12 h, 10 µM, compound concentration 10 uM
# [3] = 24 h, 1 µM, compound concentration 1 uM
# [4] = 24 h, 10 µM, compound concentration 10 uM
# [5] = 48 h, 1 µM, compound concentration 1 uM
# [6] = 48 h, 10 µM, compound concentration 10 uM
smiles,measurement,setting,value
C=CC(=O)N1CCC[C@@H](n2nc(C(=O)Nc3ccc(CC(=O)N(C)C)c(C)c3C)c3c(N)ncnc32)C1,Population Fragmented Nuclei (%),Fibroblast; [1],10.1% and 3.17%
same,Population Healthy Nuclei (%),Fibroblast; [1],56.73% and 73.02%
same,Population Hoechst High Intensity Objects (%),Fibroblast; [1],0%
same,Population Membrane Permeable-Phenotype (%),Fibroblast; [1],1.69% and 0.72%
same,Population Mitochondria Different-Phenotype (%),Fibroblast; [1],9.32% and 5.8%
same,Population Mitotic Cells (%),Fibroblast; [1],97.1% and 80%
same,Population Normal (%),Fibroblast; [1],100%
same,Population Pyknosed Nuclei (%),Fibroblast; [1],33.17% and 23.81%
same,Population Tubulin-Different-Phenotype (%),Fibroblast; [1],14.41% and 5.8%
same,Total Cell Count,Fibroblast; [1],208 and 189
same,Population Apoptotic (%),Fibroblast; [2],5.56% and 8.57%
same,Population Fragmented Nuclei (%),Fibroblast; [2],8.2% and 7.93%
same,Population Healthy Nuclei (%),Fibroblast; [2],62.3% and 70.73%
same,Population Hoechst High Intensity Objects (%),Fibroblast; [2],0%
same,Population Membrane Permeable-Phenotype (%),Fibroblast; [2],9.65% and 7.76%
same,Population Mitochondria Different-Phenotype (%),Fibroblast; [2],11.4% and 13.79%
same,Population Mitotic Cells (%),Fibroblast; [2],94.44% and 91.43%
same,Population Normal (%),Fibroblast; [2],100%
same,Population Pyknosed Nuclei (%),Fibroblast; [2],29.51% and 21.34%
same,Population Tubulin-Different-Phenotype (%),Fibroblast; [2],21.93% and 32.76%
same,Total Cell Count,Fibroblast; [2],183 and 164
same,Population Apoptotic (%),Fibroblast; [3],18.18% and 16.67%
same,Population Fragmented Nuclei (%),Fibroblast; [3],12.88% and 6.53%
same,Population Healthy Nuclei (%),Fibroblast; [3],68.24% and 78.39%
same,Population Hoechst High Intensity Objects (%),Fibroblast; [3],0%
same,Population Membrane Permeable-Phenotype (%),Fibroblast; [3],3.77% and 2.56%
same,Population Mitochondria Different-Phenotype (%),Fibroblast; [3],7.55% and 8.33%
same,Population Mitotic Cells (%),Fibroblast; [3],81.82% and 83.33%
same,Population Normal (%),Fibroblast; [3],100%
same,Population Pyknosed Nuclei (%),Fibroblast; [3],18.88% and 15.08%
same,Population Tubulin-Different-Phenotype (%),Fibroblast; [3],13.21% and 10.26%
same,Total Cell Count,Fibroblast; [3],233 and 199
same,Population Fragmented Nuclei (%),Fibroblast; [4],12.56% and 7.73%
same,Population Healthy Nuclei (%),Fibroblast; [4],67.34% and 70.72%
same,Population Hoechst High Intensity Objects (%),Fibroblast; [4],0%
same,Population Membrane Permeable-Phenotype (%),Fibroblast; [4],8.96% and 3.12%
same,Population Mitochondria Different-Phenotype (%),Fibroblast; [4],9.7% and 14.06%
same,Population Mitotic Cells (%),Fibroblast; [4],95% and 84.62%
same,Population Normal (%),Fibroblast; [4],100%
same,Population Pyknosed Nuclei (%),Fibroblast; [4],20.1% and 21.55%
same,Population Tubulin-Different-Phenotype (%),Fibroblast; [4],23.13% and 33.59%
same,Total Cell Count,Fibroblast; [4],199 and 181
same,Population Apoptotic (%),Fibroblast; [5],13.79% and 22.22%
same,Population Fragmented Nuclei (%),Fibroblast; [5],7.48% and 7.76%
same,Population Healthy Nuclei (%),Fibroblast; [5],81.1% and 84.02%
same,Population Hoechst High Intensity Objects (%),Fibroblast; [5],0%
same,Population Membrane Permeable-Phenotype (%),Fibroblast; [5],0.97% and 1.63%
same,Population Mitotic Cells (%),Fibroblast; [5],86.21% and 77.78%
same,Population Normal (%),Fibroblast; [5],100%
same,Population Pyknosed Nuclei (%),Fibroblast; [5],11.42% and 8.22%
same,Population Tubulin-Different-Phenotype (%),Fibroblast; [5],5.34% and 12.5%
same,Total Cell Count,Fibroblast; [5],254 and 219
same,Population Apoptotic (%),Fibroblast; [6],22.22% and 18.75%
same,Population Fragmented Nuclei (%),Fibroblast; [6],7.14% and 11.46%
same,Population Healthy Nuclei (%),Fibroblast; [6],84.29% and 80.21%
same,Population Hoechst High Intensity Objects (%),Fibroblast; [6],0%
same,Population Membrane Permeable-Phenotype (%),Fibroblast; [6],3.39% and 5.84%
same,Population Mitochondria Different-Phenotype (%),Fibroblast; [6],12.99% and 3.9%
same,Population Mitotic Cells (%),Fibroblast; [6],77.78% and 81.25%
same,Population Normal (%),Fibroblast; [6],100%
same,Population Pyknosed Nuclei (%),Fibroblast; [6],8.57% and 8.33%
same,Population Tubulin-Different-Phenotype (%),Fibroblast; [6],19.21% and 29.22%
same,Total Cell Count,Fibroblast; [6],210 and 192
same,Population Apoptotic (%),U2OS; [1],31.58% and 48.15%
same,Population Fragmented Nuclei (%),U2OS; [1],2.15% and 3.28%
same,Population Healthy Nuclei (%),U2OS; [1],88.76% and 81.97%
same,Population Hoechst High Intensity Objects (%),U2OS; [1],0%
same,Population Membrane Permeable-Phenotype (%),U2OS; [1],1.08% and 0.67%
same,Population Mitochondria Different-Phenotype (%),U2OS; [1],0.54% and 8.67%
same,Population Mitotic Cells (%),U2OS; [1],68.42% and 51.85%
same,Population Normal (%),U2OS; [1],100%
same,Population Pyknosed Nuclei (%),U2OS; [1],9.09% and 14.75%
same,Population Tubulin-Different-Phenotype (%),U2OS; [1],1.08% and 0%
same,Total Cell Count,U2OS; [1],418 and 183
same,Population Apoptotic (%),U2OS; [2],42.86% and 45.45%
same,Population Fragmented Nuclei (%),U2OS; [2],1.65% and 3.24%
same,Population Healthy Nuclei (%),U2OS; [2],88.47% and 84.86%
same,Population Hoechst High Intensity Objects (%),U2OS; [2],0.23% and 0%
same,Population Mitotic Cells (%),U2OS; [2],57.14% and 54.55%
same,Population Normal (%),U2OS; [2],99.77% and 100%
same,Population Pyknosed Nuclei (%),U2OS; [2],9.88% and 11.89%
same,Population Tubulin-Different-Phenotype (%),U2OS; [2],0.27% and 3.82%
same,Total Cell Count,U2OS; [2],426 and 185
same,Population Apoptotic (%),U2OS; [3],37.21% and 57.14%
same,Population Fragmented Nuclei (%),U2OS; [3],1.84% and 1.69%
same,Population Healthy Nuclei (%),U2OS; [3],90.24% and 83.47%
same,Population Hoechst High Intensity Objects (%),U2OS; [3],0.18% and 0%
same,Population Membrane Permeable-Phenotype (%),U2OS; [3],0.41% and 2.54%
same,Population Mitochondria Different-Phenotype (%),U2OS; [3],0.41% and 6.6%
same,Population Mitotic Cells (%),U2OS; [3],62.79% and 42.86%
same,Population Normal (%),U2OS; [3],99.82% and 100%
same,Population Pyknosed Nuclei (%),U2OS; [3],7.92% and 14.83%
same,Population Tubulin-Different-Phenotype (%),U2OS; [3],1.02% and 0%
same,Total Cell Count,U2OS; [3],544 and 236
same,Population Apoptotic (%),U2OS; [4],57.14% and 50%
same,Population Fragmented Nuclei (%),U2OS; [4],2.56% and 2.27%
same,Population Healthy Nuclei (%),U2OS; [4],87.18% and 86.82%
same,Population Hoechst High Intensity Objects (%),U2OS; [4],0%
same,Population Membrane Permeable-Phenotype (%),U2OS; [4],1.47% and 8.38%
same,Population Mitotic Cells (%),U2OS; [4],42.86% and 50%
same,Population Normal (%),U2OS; [4],100%
same,Population Pyknosed Nuclei (%),U2OS; [4],10.26% and 10.91%
same,Population Tubulin-Different-Phenotype (%),U2OS; [4],0.84% and 2.62%
same,Total Cell Count,U2OS; [4],546 and 220
same,Population Apoptotic (%),U2OS; [5],38.38% and 67.35%
same,Population Fragmented Nuclei (%),U2OS; [5],2.8% and 4.6%
same,Population Healthy Nuclei (%),U2OS; [5],87.64% and 82.86%
same,Population Hoechst High Intensity Objects (%),U2OS; [5],0%
same,Population Membrane Permeable-Phenotype (%),U2OS; [5],0.66% and 2.16%
same,Population Mitochondria Different-Phenotype (%),U2OS; [5],0.11% and 7.41%
same,Population Mitotic Cells (%),U2OS; [5],61.62% and 32.65%
same,Population Normal (%),U2OS; [5],100%
same,Population Pyknosed Nuclei (%),U2OS; [5],9.56% and 12.53%
same,Population Tubulin-Different-Phenotype (%),U2OS; [5],0.66% and 0.31%
same,Total Cell Count,U2OS; [5],1036 and 391
same,Population Apoptotic (%),U2OS; [6],50.48% and 54.35%
same,Population Fragmented Nuclei (%),U2OS; [6],1.98% and 2.5%
same,Population Healthy Nuclei (%),U2OS; [6],87.11% and 83.12%
same,Population Hoechst High Intensity Objects (%),U2OS; [6],0.1% and 0.31%
same,Population Membrane Permeable-Phenotype (%),U2OS; [6],1.07% and 3.01%
same,Population Mitochondria Different-Phenotype (%),U2OS; [6],0.12% and 6.02%
same,Population Mitotic Cells (%),U2OS; [6],49.52% and 45.65%
same,Population Normal (%),U2OS; [6],99.9% and 99.69%
same,Population Pyknosed Nuclei (%),U2OS; [6],10.91% and 14.37%
same,Population Tubulin-Different-Phenotype (%),U2OS; [6],0.95% and 1.5%
same,Total Cell Count,U2OS; [6],963 and 321
